The source of these data is publication PMC12339990 (Scientific Reports, 2025).

“Also recorded” adds a separate entry of the source.

What all share (design): species or system Syrian hamsters (Mesocricetus auratus)
In assay [1] the target is T1, recombinant FLP (rFLP) (Mesocricetus auratus, UniProt Q99MG7).
T1 sequence (Q99MG7 17-172): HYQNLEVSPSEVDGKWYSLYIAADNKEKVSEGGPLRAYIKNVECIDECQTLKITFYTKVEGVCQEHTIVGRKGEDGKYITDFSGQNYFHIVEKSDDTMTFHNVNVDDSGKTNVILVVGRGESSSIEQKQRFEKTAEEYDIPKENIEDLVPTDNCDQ
The assay can be described thus: Fluorescence ligand binding / competitive displacement of probe 1-NPN from rFLP. To be noted: for binding / competitor activity with rFLP in fluorescent-probe assay (in words): probe 1-NPN. An outline of the steps: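 rFLP was expressed in E. coli BL21(DE3) with 1 mM IPTG and purified by Ni-NTA and Sephadex G-75. Assays used 2 µM protein in 20 mM Tris-HCl pH 7.4 at 25 °C, excitation 295 nm, emission read at 425 nm. For Kd, 1-NPN (1 mM methanol stock) was titrated and fitted against free probe, assuming 1:1 binding and fully active protein. Competitors (0.25–40 µM) displaced 2 µM probe. IC50 was taken at half-maximal fluorescence; Ki = IC50/(1+[L]/Kd).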

For assay [2], the target named is T2, recombinant MSP (rMSP) (Mesocricetus auratus, UniProt Q9QXU1).
T2 sequence (Q9QXU1 16-172): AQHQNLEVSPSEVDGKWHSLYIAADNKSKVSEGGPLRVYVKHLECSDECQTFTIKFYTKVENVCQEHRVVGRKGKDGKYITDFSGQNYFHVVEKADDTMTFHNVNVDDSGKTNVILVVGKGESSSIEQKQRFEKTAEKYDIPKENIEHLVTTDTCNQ
The assay can be described thus: Fluorescence ligand binding / competitive displacement of probe 1-AMA from rMSP. Conditions: for binding / competitor activity with rMSP in fluorescent-probe assay (in words): probe 1-AMA. An outline of the steps:
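rMSP was expressed in E. coli BL21(DE3) with 1 mM IPTG and purified by Ni-NTA and Sephadex G-75. Assays used 2 µM protein in 20 mM Tris-HCl pH 7.4 at 25 °C, excitation 295 nm, emission read at 485 nm. For Kd, 1-AMA (1 mM methanol stock) was titrated and fitted against free probe, assuming 1:1 binding and fully active protein. Competitors (0.25–40 µM) displaced 2 µM probe. IC50 was taken at half-maximal fluorescence; Ki = IC50/(1+[L]/Kd).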

The target of assay [3] is T3, nMSP (mixture of three natural MSP forms) (Mesocricetus auratus, UniProt Q9QXU1).
T3 sequence (Q9QXU1 16-172): T2 sequence (Q9QXU1 16-172)
The assay can be described thus: IBMP binding detected by GC-MS of protein peak after gel-filtration. Conditions: ~7.2 mM IBMP, ~200 µM protein, 25 °C 1 h, Sephadex-G-25, DCM extract. An outline of the steps:
(§1)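 The protein–IBMP mix was incubated on a rotary shaker, with chymotrypsin as negative control. After G-25 elution, fractions of the first OD280 peak were mixed with dichloromethane, vortexed and held overnight at −20 °C. The lower organic phase was analyzed by GC-MS: 2 µl splitless, helium 1 ml/min, oven 50→300 °C stepwise, 70 eV ionization, total ion current mode.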

The target in assay [4] is T4, rMSP (Mesocricetus auratus, UniProt Q9QXU1).
T4 sequence (Q9QXU1 16-172): T2 sequence (Q9QXU1 16-172)
The description is as above. Conditions: ~7.2 mM IBMP, ~200 µM protein, 25 °C 1 h, Sephadex-G-25, DCM extract. An outline of the steps:
as §1

For assay [5], the target named is T5, rFLP (Mesocricetus auratus, UniProt Q99MG7).
T5 sequence (Q99MG7 17-172): T1 sequence (Q99MG7 17-172)
The description is as above. To be noted: ~7.2 mM IBMP, ~200 µM protein, 25 °C 1 h, Sephadex-G-25, DCM extract. An outline of the steps: as §1

In assay [6] the target is T6, 30 kDa MSP (Mesocricetus auratus, UniProt Q9QXU1).
T6 sequence (Q9QXU1 16-172): T2 sequence (Q9QXU1 16-172)
The assay can be described thus: Lectin binding. An outline of the steps:
(§2)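 Natural MSP, a mixture of three forms purified from adult male submandibular gland, was tested with a digoxigenin-labelled lectin kit (GNA, SNA, MAA, DSA, PNA). It was also passed through Con A, WGA and jacalin affinity columns. Unbound fractions and fractions eluted with lectin-specific sugars were checked for MSP forms by SDS-PAGE.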

Assay [7] addresses T7, 24 kDa MSP (Mesocricetus auratus, UniProt Q9QXU1).
T7 sequence (Q9QXU1 16-172): T2 sequence (Q9QXU1 16-172)
The assay can be described thus: Lectin binding. The method, boiled down:
as §2

Turning to `C=CC(O)CCCCC` (centres unmarked) [1-octen-3-ol], the “binding / competitor activity with rFLP in fluorescent-probe assay (in words)” value (shortened to “binding / competitor activity with rFLP”) in assay [1] is listed as “no competitor activity”. For the same molecule, in assay [2], the “binding / competitor activity with rMSP in fluorescent-probe assay (in words)” value (“binding / competitor activity with rMSP” below) is “no competitor activity”.

For `CCCCCCCC/C=C\CCCCCCCC(=O)O` [oleic], the “binding / competitor activity with rFLP” value in assay [1] is given as “no competitor activity”. For the same molecule, the “binding / competitor activity with rMSP” value in assay [2] is “no competitor activity”.

With `CCCCCCCCCCCCCC(=O)O` [myristic], in assay [1], the “binding / competitor activity with rFLP” value is listed as “no competitor activity”. The “binding / competitor activity with rMSP” value in assay [2] is given as “no competitor activity”.

Broadly, the Kd is a measure of binding affinity in units of concentration. For `c1ccc(Nc2cccc3ccccc23)cc1` [1-NPN, N-phenyl-1-naphthylamine], in assay [1], the Kd is approximately 1.38 µM and the “binding / competitor activity with rFLP” value is listed as “strong affinity”.

As to `COc1nccnc1CC(C)C` [IBMP, 2-isobutyl-3-methoxypyrazine], the “IBMP found by GC-MS in protein peak fraction (binding to nMSP)” value in assay [3] is “specific binding; also recorded: retain and specifically carry (i.e. bind) detectable levels”. Also, in assay [1], the “binding / competitor activity with rFLP” value is reported as “high affinity”. Further, the “binding / competitor activity with rMSP” value in assay [2] is listed as “high affinity”. Further, the “IBMP found by GC-MS in protein peak fraction (binding to rMSP)” value in assay [4] was “specific binding; also recorded: retain and specifically carry (i.e. bind) detectable levels”. The “IBMP found by GC-MS in protein peak fraction (binding to rFLP)” value in assay [5] is “specific binding; also recorded: retain and specifically carry (i.e. bind) detectable levels”.

On to `O=C(O)c1cc(O)ccc1O` [2,5-dihrodoxy benzoic acid], for which, in assay [1], the “binding / competitor activity with rFLP” value is on record as “no competitor activity”. In addition, the “binding / competitor activity with rMSP” value in assay [2] is recorded as “no competitor activity”.

Regarding `CC(=O)N(O)CCCCCNC(=O)CCC(=O)N(O)CCCCCNC(=O)CCC(=O)N(O)CCCCCN` [deferoxamine], in assay [1], the “binding / competitor activity with rFLP” value is reported as “no competitor activity”. For the same molecule, the “binding / competitor activity with rMSP” value in assay [2] was “no competitor activity”.

With `Nc1cccc2cc3ccccc3cc12` [1-AMA, 1-aminoanthracene], in assay [2], the Kd is approximately 1.86 µM and the “binding / competitor activity with rMSP” value was “strong affinity”.

On to `CCCCCCCCCCCCCCCCCC(=O)O` [stearic], for which, in assay [1], the “binding / competitor activity with rFLP” value is listed as “no competitor activity”. Moreover, the “binding / competitor activity with rMSP” value in assay [2] was “no competitor activity”.

With `CCCCCCCCCCCCCCCC(=O)O` [palmitic], the “binding / competitor activity with rFLP” value in assay [1] is given as “no competitor activity”. Besides, in assay [2], the “binding / competitor activity with rMSP” value is “no competitor activity”.

Turning to `CC(=O)[C@H]1CC[C@H]2[C@@H]3CCC4=CC(=O)CC[C@]4(C)[C@H]3CC[C@]12C` [progesterone], the “binding / competitor activity with rFLP” value in assay [1] was “extremely weak competitors”. Also, in assay [2], the “binding / competitor activity with rMSP” value is on record as “extremely weak competitors”.

Consider `C[C@]12CC[C@H]3[C@@H](CCC4=CC(=O)CC[C@@]43C)[C@@H]1CC[C@@H]2O` [testosterone], for which, in assay [1], the “binding / competitor activity with rFLP” value is listed as “extremely weak competitors”. Besides, the “binding / competitor activity with rMSP” value in assay [2] is “extremely weak competitors”.

Take `CCCCCCCCCCCCCCCCO` [hexadecanol]: the “binding / competitor activity with rFLP” value in assay [1] is listed as “no competitor activity”. Besides, the “binding / competitor activity with rMSP” value in assay [2] is recorded as “no competitor activity”.

Consider `C[C@]12CC[C@@H]3c4ccc(O)cc4CC[C@H]3[C@@H]1CC[C@@H]2O` [17β-estradiol], for which, in assay [1], the “binding / competitor activity with rFLP” value was “extremely weak competitors”. The “binding / competitor activity with rMSP” value in assay [2] was “extremely weak competitors”.

With `O=C(O)c1cccc(O)c1O` [2,3-dihydroxybenzoic acid], the “binding / competitor activity with rFLP” value in assay [1] is “no competitor activity”. The “binding / competitor activity with rMSP” value in assay [2] is “no competitor activity”.

B1: PNA: Peanut agglutinin, digoxigenin labeled (protein, UniProt P02872 24-273, looked up)
Galactose-binding lectin: AETVSFNFNSFSEGNPAINFQGDVTVLSNGNIQLTNLNKVNSVGRVLYAMPVRIWSSATGNVASFLTSFSFEMKDIKDYDPADGIIFFIAPEDTQIPAGSIGGGTLGVSDTKGAGHFVGVEFDTYSNSEYNDPPTDHVGIDVNSVDSVKTVPWNSVSGAVVKVTVIYDSSTKTLSVAVTNDNGDITTIAQVVDLKAKLPERVKFGFSASGSLGGRQIHLIRSWSFTSTLITTTRRSIDNNEKKIMNMASA
modifications: digoxigenin label
As for B1, the “Binding of lectin to 30 kDa MSP (in words)” value in assay [6] is “lack of binding”. Also, the “Binding of lectin to 24 kDa MSP (in words)” value in assay [7] is “lack of binding”.
